Measurements as given in publication PMC2909692 (Nuclear medicine and biology, 2010).
Values joined by “and” are separate entries in the source; they are usually repeats but may differ in a detail not shown here. Equal values may be shown once. Read-outs that look alike come from different tables or passages of the source.

Assays:
VMAT2 = VMAT2 (Rattus norvegicus, UniProt Q01827); test: small animal PET imaging with [18F]AV-133 in 6-OHDA unilateral lesioned rats; format: in vivo
How it was run: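 Male Sprague Dawley rats with a unilateral left 6-OHDA lesion passed an apomorphine rotation check (0.05 mg/kg s.c., day 21). Under 1.5-2.5% isoflurane, each received [18F]AV-133 (50-57 MBq) by tail vein and was imaged dynamically for 4 hrs (5 min frames, then 15 min frames). ROI analysis on reconstructed images gave % change = ((R striatum − cerebellum) − (L striatum − cerebellum))/(R striatum − cerebellum) × 100.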

[1] = target: serotonin transporter (SERT); details: read-out: Ki (affinity); in vitro binding assays; ref [23]-[25]; cited from earlier work
[2] = normal rats, ref [23]-[25], cited from earlier work
SERT [3] = target: T1, SERT (Rattus norvegicus, UniProt P31652); test: regional brain biodistribution of [18F]FPBM in PCA-treated and control rats; format: in vivo; details: 60 min, n = 6
T1 sequence (P31652 whole entry): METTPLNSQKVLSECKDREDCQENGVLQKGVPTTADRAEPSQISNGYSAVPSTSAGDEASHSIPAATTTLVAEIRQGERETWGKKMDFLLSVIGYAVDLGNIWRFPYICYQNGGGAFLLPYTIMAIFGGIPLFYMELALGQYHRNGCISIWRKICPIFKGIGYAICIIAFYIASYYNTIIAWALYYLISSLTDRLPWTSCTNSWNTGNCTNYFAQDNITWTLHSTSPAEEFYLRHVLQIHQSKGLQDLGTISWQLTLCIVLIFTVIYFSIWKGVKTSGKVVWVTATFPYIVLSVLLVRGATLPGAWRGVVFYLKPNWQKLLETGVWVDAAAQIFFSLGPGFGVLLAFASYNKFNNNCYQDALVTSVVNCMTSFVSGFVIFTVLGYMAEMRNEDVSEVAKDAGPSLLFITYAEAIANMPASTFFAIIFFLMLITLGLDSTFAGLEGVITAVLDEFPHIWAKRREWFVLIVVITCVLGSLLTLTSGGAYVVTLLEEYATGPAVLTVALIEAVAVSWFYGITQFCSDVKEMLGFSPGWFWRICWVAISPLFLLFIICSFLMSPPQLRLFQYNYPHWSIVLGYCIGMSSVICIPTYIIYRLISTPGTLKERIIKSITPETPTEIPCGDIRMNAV
How it was run: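 Male Sprague Dawley rats (12, split into two groups) received PCA 5 mg/kg i.p. or saline daily for 2 consecutive days. Six days later they were given [18F]FPBM i.v. and killed under isoflurane 60 min post-injection. Radioactivity distribution was measured in brain regions only, not peripheral organs.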

SERT [4] = target: T1, SERT; format: in vivo
How it was run: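 Rats under 1.5-2.5% isoflurane were scanned on a Philips Mosaic animal PET after tail-vein [18F]FPBM (37-51 MBq lesioned; 43-57 MBq normal controls). Dynamic acquisition ran 4 hrs: 5-min frames for 2 hrs, then 15-min frames. Lesioned rats were apomorphine-screened (0.05 mg/kg s.c.) and rescanned 7-20 days later. ROI time-activity points were summed per region; left-striatum change = ((R−CB)−(L−CB))/(R−CB)×100.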

SERT [5] = target: T1, SERT; test: quantitative in vitro autoradiography with [18F]FPBM on rat brain sections; format: binding; details: n = 3
How it was run: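 Coronal 20 μm cryostat sections from left-lesioned (6-OHDA) male Sprague Dawley rat brains were preincubated for 20 min at room temperature in 50 mM Tris/120 mM NaCl, pH 7.4, then dried. They were incubated for 1 hr at room temperature in that buffer containing [18F]FPBM (166-178 Bq/μL), rinsed cold 2 × 45 min, and exposed to film for 24 hrs with calibration standards. % change = ((R − cerebellum) − (L − cerebellum))/(R − cerebellum) × 100, averaged over rostral-striatum sections.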

[6] = target: dopamine transporter (DAT) (Rattus norvegicus, UniProt P23977); test: quantitative in vitro autoradiography with [125I]IPT on rat brain sections; format: binding
dopamine transporter (DAT), sequence (P23977 whole entry): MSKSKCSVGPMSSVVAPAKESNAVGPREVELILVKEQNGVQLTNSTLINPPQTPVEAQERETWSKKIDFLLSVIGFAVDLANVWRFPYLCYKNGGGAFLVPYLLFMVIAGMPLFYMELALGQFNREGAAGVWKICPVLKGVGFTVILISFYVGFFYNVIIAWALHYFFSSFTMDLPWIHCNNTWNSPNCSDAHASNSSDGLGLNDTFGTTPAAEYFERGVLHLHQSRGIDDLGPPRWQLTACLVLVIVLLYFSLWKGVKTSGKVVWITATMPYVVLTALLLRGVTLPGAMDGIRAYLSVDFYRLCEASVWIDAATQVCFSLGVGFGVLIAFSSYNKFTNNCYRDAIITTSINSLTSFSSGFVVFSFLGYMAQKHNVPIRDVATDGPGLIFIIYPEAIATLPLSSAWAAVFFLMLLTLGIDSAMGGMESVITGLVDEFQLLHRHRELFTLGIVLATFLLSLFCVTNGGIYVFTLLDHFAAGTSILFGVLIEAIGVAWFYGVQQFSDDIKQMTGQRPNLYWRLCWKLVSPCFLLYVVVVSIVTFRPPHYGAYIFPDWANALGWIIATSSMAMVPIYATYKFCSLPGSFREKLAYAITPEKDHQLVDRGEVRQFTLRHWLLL
How it was run: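 Brains from lesioned rats were frozen in OCT, and 20 μm coronal cryosections were desiccated 2 hrs at 4 °C, then stored at −70 °C. Sections were preincubated 20 min at room temperature in 50 mM Na2HPO4/0.32 M sucrose pH 7.4, then incubated 2 hrs with [125I]IPT (13-19 Bq/μL). Rinses: cold buffer 2 × 30 min, then cold water. Film exposure was 24 hrs with 125I homogenate standards (0.04-1.48 kBq/mg). Change = ((R−CB)−(L−CB))/(R−CB)×100, averaged over sections.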

VMAT2, sequence (Q01827 whole entry): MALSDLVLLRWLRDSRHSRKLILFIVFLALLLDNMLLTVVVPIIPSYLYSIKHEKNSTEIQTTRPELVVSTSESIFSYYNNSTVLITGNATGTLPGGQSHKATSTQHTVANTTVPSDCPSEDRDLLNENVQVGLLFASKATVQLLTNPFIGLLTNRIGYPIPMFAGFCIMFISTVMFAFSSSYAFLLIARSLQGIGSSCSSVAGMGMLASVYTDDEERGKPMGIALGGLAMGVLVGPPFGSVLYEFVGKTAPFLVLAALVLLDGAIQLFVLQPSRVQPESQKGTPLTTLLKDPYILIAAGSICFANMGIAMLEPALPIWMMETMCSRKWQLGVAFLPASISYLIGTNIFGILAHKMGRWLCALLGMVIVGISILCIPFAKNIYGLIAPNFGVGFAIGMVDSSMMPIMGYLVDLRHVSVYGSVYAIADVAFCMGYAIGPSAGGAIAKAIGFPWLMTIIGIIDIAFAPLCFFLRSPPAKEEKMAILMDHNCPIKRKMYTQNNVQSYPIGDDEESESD

COc1cc2c(cc1OCCCF)CCN1CC(CC(C)C)C(O)CC21 (single isomer, unassigned; (+)) [[^18F]AV-133, (+)-2-Hydroxy-3-isobutyl-9-(3-fluoropropoxy)-10-methoxy-1,2,3,4,6,7-hexahydro-11bH-benzo[a]quinolizine]
percent binding change in the left striatum (PET) (VMAT2; 6-OHDA lesioned rat #1, n = 1): −87%
percent binding change in the left striatum (PET) (VMAT2; 6-OHDA lesioned rat #2, n = 1): −72%
percent binding change in the left striatum (PET) (VMAT2; 6-OHDA lesioned rat #3, n = 1): −91%

CN(C)Cc1cc(OCCC[18F])ccc1Sc1ccccc1N [[^18F]FPBM, 2-(2′-((dimethylamino)methyl)-4′-(3-[^18F]-fluoropropoxy)phenylthio)benzenamine]
Ki [1]: 0.38 nM
brain uptake ([2]; 2 min post-injection): 0.99 % dose/g
target to non-target ratio ([2]; 120 min post-injection): 7.7
ratio vs. CB ± SD, cerebellum (SERT [3]; PCA-treated rats): 1.00 ± 0.34
ratio vs. CB ± SD, cortex (SERT [3]; PCA-treated rats): 1.93 ± 0.58
ratio vs. CB ± SD, hippocampus (SERT [3]; PCA-treated rats): 2.29 ± 0.56
ratio vs. CB ± SD, hypothalamus (SERT [3]; PCA-treated rats): 3.87 ± 0.88
ratio vs. CB ± SD, remainder (SERT [3]; PCA-treated rats): 2.27 ± 0.53
ratio vs. CB ± SD, striatum (SERT [3]; PCA-treated rats): 2.90 ± 1.00
ratio vs. CB ± SD, cerebellum (SERT [3]; control rats): 1.00 ± 0.33
ratio vs. CB ± SD, cortex (SERT [3]; control rats): 3.39 ± 1.28
ratio vs. CB ± SD, hippocampus (SERT [3]; control rats): 3.09 ± 1.10
ratio vs. CB ± SD, hypothalamus (SERT [3]; control rats): 4.61 ± 1.44
ratio vs. CB ± SD, remainder (SERT [3]; control rats): 3.12 ± 1.12
ratio vs. CB ± SD, striatum (SERT [3]; control rats): 3.70 ± 1.21
percent binding change in the left striatum (PET), individual scans (SERT [4]; 6-OHDA lesioned rat #1, 10 days between scans): −12% and −10%
average percent binding change in the left striatum (PET) (SERT [4]; 6-OHDA lesioned rat #1, n = 2 scans): −11%
percent binding change in the left striatum (PET), individual scans (SERT [4]; 6-OHDA lesioned rat #2, 20 days between scans): −1% and −7%
average percent binding change in the left striatum (PET) (SERT [4]; 6-OHDA lesioned rat #2, n = 2 scans): −4%
percent binding change in the left striatum (PET), individual scans (SERT [4]; 6-OHDA lesioned rat #3, 7 days between scans): −42% and −44%
average percent binding change in the left striatum (PET) (SERT [4]; 6-OHDA lesioned rat #3, n = 2 scans): −43%
percent binding change in the left striatum (PET), individual rats (SERT [4]; normal control rats, individual values): +4.5% and −3.5%
average percent binding change in the left striatum (PET) (SERT [4]; normal control rats, n = 2 separate rats, left vs right striatum): +0.5%
averaged percent binding reduction of the left rostral striatum brain sections (in vitro autoradiography) (SERT [5]; 6-OHDA lesioned rat #1, rostral striatum sections): −5.9%
averaged percent binding reduction of the left rostral striatum brain sections (in vitro autoradiography) (SERT [5]; 6-OHDA lesioned rat #2, rostral striatum sections): +2.3%
averaged percent binding reduction of the left rostral striatum brain sections (in vitro autoradiography) (SERT [5]; 6-OHDA lesioned rat #3, rostral striatum sections): −37.3%

COC(=O)C1C(c2ccc(Cl)cc2)CC2CCC1N2CC=C[125I] (stereo not drawn) [[^125I]IPT, N-(3′-[^125I]-iodopropen-2′-yl)-2-beta-carbomethoxy-3-beta-(4-chlorophenyl) tropane]
percent change in binding in the left striatum (in vitro autoradiography) ([6]; 6-OHDA lesioned rat #1): −66%
percent change in binding in the left striatum (in vitro autoradiography) ([6]; 6-OHDA lesioned rat #2): −56%
percent change in binding in the left striatum (in vitro autoradiography) ([6]; 6-OHDA lesioned rat #3): −81%
